LEDGF integ inh – blocks HIV-1 LEDGF/p75-dependent DNA integration; TR-FRET IN-LEDGF/p75 DNA integration, Eu/Cy5; AID 743269; inhibition, % at 3.7 µM; actives 0.64% (n = 370,000);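 active means inhibition above the screen-wide mean plus 3 SD, cut at about 13% in these data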;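 further: signal is the Cy5 over europium emission ratio at 671 and 618 nm; 0% = plate median of compound wells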
UHRF1 binding – UHRF1 methyl-DNA binding inhibition; AID 687016; inhibition, % at 4.4 µM; UHRF1 binding to methylated oligo, TR-FRET; actives 0.75% (n = 370,000); in the data active means inhibition above about 21%;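 further: UHRF1 SRA domain binding a hemimethylated CpG hairpin DNA probe; 0% = median of test compound wells and 100% = reference inhibitor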
MBD2 DNA inh – blocks human MBD2 binding to methylated DNA; Q9UBB5; TR-FRET, MBD2 binding to methylated oligonucleotide; inhibition, % at 4.4 µM; actives 0.31% (n = 370,000); in the data active means inhibition above about 13%
ABHD5 PLIN5 PPI – inhibitors of human ABHD5-perilipin-5 interaction; Q00G26+Q8WTS1; Split G. princeps luciferase complementation, luminescence, 4 h; inhibition, % at 4 µM; actives 0.78% (n = 360,000);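 active means inhibition above the mean inhibition across every tested compound plus 3 SD, cut at about 22% in these data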;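 further: 0% = DMSO only wells and the 100% control is not disclosed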
Target sequence (Q00G26 whole entry, looked up): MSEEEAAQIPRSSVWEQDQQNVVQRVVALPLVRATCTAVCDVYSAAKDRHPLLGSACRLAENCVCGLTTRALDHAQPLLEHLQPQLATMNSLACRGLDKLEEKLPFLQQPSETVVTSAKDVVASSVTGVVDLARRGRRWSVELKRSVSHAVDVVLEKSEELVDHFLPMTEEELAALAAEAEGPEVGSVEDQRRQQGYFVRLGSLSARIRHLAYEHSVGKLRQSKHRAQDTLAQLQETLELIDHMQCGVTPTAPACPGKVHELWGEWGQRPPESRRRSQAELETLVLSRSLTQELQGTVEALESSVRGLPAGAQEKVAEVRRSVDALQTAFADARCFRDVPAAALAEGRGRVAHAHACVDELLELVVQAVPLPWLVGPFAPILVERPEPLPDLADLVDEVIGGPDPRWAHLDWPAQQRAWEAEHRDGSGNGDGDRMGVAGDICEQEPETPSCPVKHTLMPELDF
Target sequence (Q8WTS1 whole entry, looked up): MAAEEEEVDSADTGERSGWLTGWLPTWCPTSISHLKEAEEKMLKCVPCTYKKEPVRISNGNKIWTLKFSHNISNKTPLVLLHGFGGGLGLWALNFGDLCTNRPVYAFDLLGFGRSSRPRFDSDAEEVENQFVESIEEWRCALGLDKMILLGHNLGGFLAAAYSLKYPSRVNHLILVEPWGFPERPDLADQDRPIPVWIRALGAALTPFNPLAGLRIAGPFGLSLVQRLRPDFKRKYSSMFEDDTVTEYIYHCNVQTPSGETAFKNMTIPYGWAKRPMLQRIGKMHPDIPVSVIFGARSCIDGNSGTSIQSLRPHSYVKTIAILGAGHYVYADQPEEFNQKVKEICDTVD
RBBP9 inhibitor – human RBBP9 hydrolase inhibition. O75884. recombinant RBBP9, FP-Rh probe fluorescence polarization. inhibition, % at 7.94 µM. actives 0.2% (n = 220,000). AID 1515;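 active means inhibition above the campaign mean of all tested compounds plus 3 SD, cut at about 14% in these data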;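 further: plate controls were DMSO wells with RBBP9 for no effect and wells lacking RBBP9 protein for full effect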
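Test system – recombinant human RBBP9 · Input – RBBP9 2.5 µM in dispensing solution, pre-mixing · Medium – Tris buffer pH 8.0, NaCl, Pluronic · Schedule – preincubation 30 min plus labeling 45 min at 25 °C · Measured by – fluorescence polarization · Measure – % inhibition · Controls – DMSO and no-protein wells · Replicates – one well per compound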
PRMT1 inh – inhibitors of human PRMT1. inhibition, % at 2.79 µM. Q99873. actives 1.3% (n = 370,000). recombinant PRMT1, activity-based probe fluorescence polarization;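 active means inhibition above about 21% made by adding two undisclosed values, limit read from the data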
Starred values were filed as active, the others as inactive; x = no result shown. Hits are enriched below; roughly 3.1% of the tested compounds scored in any of these assays.

SMILES	LEDGF integ inh	UHRF1 binding	MBD2 DNA inh	ABHD5 PLIN5 PPI	RBBP9 inhibitor	PRMT1 inh
CC(/C=N\NC(=O)CSc1nnc(-c2ccc(Br)cc2)n1-c1ccccc1)=C\c1ccco1	4	-1	4	x	x	5
Cc1cccc(S(=O)(=O)c2c(N)n(Cc3ccco3)c3nc4ccccc4nc23)c1	1	-6	-2	6	-5	14
CCOC(=O)[C@]12CCCCC/C=C\1N(Cc1ccc(OC)cc1)C(=O)[C@H]2CC(=O)NCc1cccc(C(F)(F)F)c1	-2	-1	-5	x	x	2
COc1ccccc1C(=O)NCC(=O)N/N=C/c1ccc([N+](=O)[O-])cc1	1	25*	-5	-3	1	1
O=C(Nc1ccc(S(=O)(=O)Nc2ncccn2)cc1)c1ccc2ncsc2c1	4	0	0	-7	6	24*
COc1cccc(CNC(=O)[C@H]2CCCN2C(=O)[C@H]2CCCN2C(=O)c2ccc(C)c(C)c2)c1	2	1	-1	x	x	3
O=C(NCCc1c[nH]c2ccccc12)OCc1cn(Cc2cccc(C(F)(F)F)c2)nn1	3	-3	-1	x	x	-2
C/C(=C/c1nc(N)n(Cc2ccccc2)c1Cc1ccccc1)Cn1[nH]c(=O)n(-c2ccccc2)c1=O	1	6	5	x	x	1
CCOC(=O)[C@@]12CCCC3=C1N(CCC3)C(=O)[C@H]2CC(=O)NCC12CC3CC(CC(C3)C1)C2	0	0	-8	x	x	4
Cc1ccc(NC(=S)C2=C(O)c3ccccc3N(C)S2(=O)=O)cc1	0	-3	1	-13	0	13
Cc1cnc(C)c(Nc2nc(C(N)Cc3ccc(Cl)cc3)cs2)n1 (configuration not stated)	5	0	7	0	x	25*
O=C(c1cccs1)N1CCN(Cc2ccccn2)CC1	10	24*	11	1	-7	-3
c1ccc(Nc2ccnc(Nc3ccccc3)n2)cc1	-4	0	-2	-2	-3	2
COC(=O)C1CN(Cc2ccccc2)CCS(=O)(=O)N1Cc1ccc(Cl)cc1 (configuration not stated)	-2	0	0	x	x	-1
N#CCCN(C(=O)CSc1ccc2c(c1)OCCO2)c1ccccc1	3	2	-1	-15	-7	22*
COc1ccc(NC(=O)Cn2c(=O)n(CC3CCCO3)c(=O)c3ccccc32)c(OC)c1 (configuration not stated)	5	22*	8	9	1	1
Cc1nc2sc(C(c3ccco3)N3CCN(C(c4ccccc4)c4ccccc4)CC3)c(O)n2n1 (configuration not stated)	6	-3	3	7	-12	24*
O=C(NCc1ccco1)O[C@@H]1CC[C@@]23CCCN2C(=O)CCC[C@H]3C1	0	-1	0	x	x	0
Cc1ccc(C(C)C)cc1OCC(=O)Nc1nnc(C2CC2)s1	1	27*	4	2	x	-2
CC(C)(C)c1ccc(-n2nc(C#N)c(Cl)cc2=O)cc1	1	1	3	32*	7	7
CC(C)n1nc(C(=O)Nc2nc3ccccc3[nH]2)c2ccccc2c1=O	-4	98*	3	0	-8	4
COc1ccccc1NC1=C(N2CCCCC2)C(=O)c2ccccc2C1=O	x	x	x	-31	-2	x
O=S(=O)(c1ccc2nc(N3CCN(c4ccccc4)CC3)ccc2c1)N1CCCCC1	-4	22*	2	11	x	2
COc1ccccc1C(=O)NCc1ccccc1	2	3	-4	0	-5	-1
CCc1nnc(NC(=O)c2ccc(COc3ccccc3C)o2)s1	5	7	9	0	x	9
COc1cc2c(cc1OC)C(=O)Cc1ccc3c(c1CN(C)CC2)OCO3	-2	1	5	-3	9	4
O=c1sc2ccccc2c(=O)n1Cc1ccccc1F	3	0	-4	-4	-5	11
O=C(Nc1ccccc1)/C(=C/c1ccc2c(c1)OCO2)NC(=O)c1ccco1	-1	21*	8	-2	-2	0
COCCNC(=O)C[C@H]1CC[C@H]2[C@@H](COc3ccc(NC(=O)Nc4cccc(F)c4)cc3C(=O)N2C)O1	4	5	8	x	x	5

Assay outcomes (PubChem BioAssay)
